Data as given in ChEMBL document CHEMBL4350968, “Structure Guided Design, Synthesis, and Biological Evaluation of Novel Benzosuberene Analogues as Inhibitors of Tubulin Polymerization” (J Med Chem, 2019).
Active and inactive are the calls of the source. The calls are words filed in the database; no cut-off is given here.

What was measured:
DU-145 = experiment: Cytotoxicity against human DU145 cells assessed as growth inhibition measured after 48 hrs by SRB assay; type: functional; settings: DU-145, 48 h
SK-OV-3 = experiment: Cytotoxicity against human SKOV3 cells assessed as growth inhibition measured after 48 hrs by SRB assay; type: functional; settings: SK-OV-3, 48 h
NCI-H460 = experiment: Cytotoxicity against human NCI-H460 cells assessed as growth inhibition measured after 48 hrs by SRB assay; type: functional; settings: NCI-H460, 48 h
Tubulin = Tubulin (Bos taurus, UniProt Q6B856+Q862L2+Q862F3); experiment: Inhibition of bovine brain tubulin polymerization preincubated for 15 mins followed by GTP addition and measured for 20 mins by turbidimetry-based spectrophotometric method
Method in brief: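 Mixtures held 10 µM purified bovine brain tubulin, 0.8 M monosodium glutamate pH 6.6, 4% DMSO and varied compound concentrations. These were preincubated 15 min at 30 °C without GTP, then chilled to 0 °C, and GTP was added to 0.4 mM final. Temperature was raised to 30 °C and turbidity followed at 350 nm for 20 min.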

Tubulin (Homo sapiens) [1] = biological target: T1, Tubulin (Homo sapiens) (UniProt P68371+Q9H4B7+P0DPH7+P68366+Q13509+Q71U36+P04350+Q3ZCM7+P07437+P68363+Q9BQE3+Q6PEY2+Q13885+Q9BVA1+Q9BUF5); experiment: Inhibition of [3H]colchicine binding to tubulin (unknown origin) at 5 uM measured after 10 mins by beckman scintillation counting method relative to control; type: protein-complex assay
Method in brief: (§1)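 Each 0.1 mL mix held 1.0 µM tubulin, 5.0 µM [3H]colchicine, 5% DMSO and compound at 1.0 or 5.0 µM. Stabilising components were 1.0 M monosodium glutamate pH 6.6, 0.5 mg/mL BSA, 0.1 M glucose-1-phosphate, 1.0 mM MgCl2 and 1.0 mM GTP. After 10 min at 37 °C, reactions were stopped with ice-cold water and filtered on DEAE-cellulose. Bound label was counted and percent inhibition taken versus no-inhibitor samples, correcting for filter binding without tubulin.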

Tubulin (Homo sapiens) [2] = biological target: T1, Tubulin (Homo sapiens); experiment: Inhibition of [3H]colchicine binding to tubulin (unknown origin) measured after 10 mins by beckman scintillation counting method relative to control; type: protein-complex assay
Method in brief: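 The 0.1 mL mix held 1.0 µM tubulin, 5.0 µM [3H]colchicine, 5% DMSO and compound at 1.0 or 5.0 µM. It also held 1.0 M monosodium glutamate (pH 6.6), 0.5 mg/mL BSA, 0.1 M glucose-1-phosphate, 1.0 mM MgCl2 and 1.0 mM GTP. After 10 min at 37 °C the reaction was stopped on ice, the mix filtered through DEAE-cellulose and counted. Percent inhibition was taken against the no-inhibitor control, corrected for label bound without tubulin.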

Tubulin (Homo sapiens) [3] = biological target: T1, Tubulin (Homo sapiens); experiment: Inhibition of [3H]colchicine binding to tubulin (unknown origin) at 1 uM measured after 10 mins by beckman scintillation counting method relative to control; type: protein-complex assay; method in brief: as §1
PC-3 [4] = experiment: Induction of vascular damage in human PC3 cells harboring DAB2IP-luc xenografted in Copenhagen rat assessed as reduction in light emission at 10 mg/kg, ip administered 6 hrs prior to 40 mg/kg, ip dosing and measured after 4 hrs by bioluminescence imaging analysis relative to control; type: functional; parameters: scale not given: the % may be the effect or the level left
Method in brief: (§2)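 Male Copenhagen rats (about 6 weeks old, 100-120 g) were implanted s.c. in the right thigh with 5 X 10⁵ PC3-DAB2IP-luc cells in 30% Matrigel. Tumors were at least 1 cm in diameter before treatment. Prodrug in saline (25 mg/mL) was given IP, one rat per regimen. Under isoflurane, 120 mg/kg D-luciferin was injected s.c. fresh at baseline, 4 h and 24 h. Tumor ROI light emission was followed over about 30 min.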

[5] = Toxicity in Copenhagen rat xenografted with human PC3 cells harboring DAB2IP-luc at 40 mg/kg, ip measured after 48 hrs; type: organism-based; settings: in vivo
PC-3 [6] = experiment: Induction of vascular damage in human PC3 cells harboring DAB2IP-luc xenografted in Copenhagen rat assessed as reduction in light emission at 80 mg/kg, ip measured after 4 to 24 hrs by Bioluminescence imaging analysis; type: functional, organism-based; method in brief: as §2
PC-3 [7] = experiment: Induction of vascular damage in human PC3 cells harboring DAB2IP-luc xenografted in Copenhagen rat assessed as reduction in light emission at 10 mg/kg, ip measured after 4 to 24 hrs by Bioluminescence imaging analysis; type: functional, organism-based; method in brief: as §2
PC-3 [8] = experiment: Induction of vascular damage in human PC3 cells harboring DAB2IP-luc xenografted in Copenhagen rat assessed as reduction in light emission at 40 mg/kg, ip measured after 24 to 48 hrs by Bioluminescence imaging analysis; type: functional, organism-based; method in brief: as §2
PC-3 [9] = experiment: Induction of vascular damage in human PC3 cells harboring DAB2IP-luc xenografted in Copenhagen rat assessed as reduction in light emission at 40 mg/kg, ip measured after 4 hrs by Bioluminescence imaging analysis; type: functional, organism-based; method in brief: as §2
[10] = Toxicity in Copenhagen rat xenografted with human PC3 cells harboring DAB2IP-luc at 80 mg/kg, ip measured after 4 to 24 hrs; type: organism-based; settings: in vivo
PC-3 [11] = experiment: (§3) Induction of vascular damage in human PC3 cells harboring DAB2IP-luc xenografted in Copenhagen rat assessed as reduction in light emission at 10 mg/kg, ip administered 6 hrs prior to 40 mg/kg, ip dosing and measured after 24 hrs by bioluminescence imaging analysis; type: functional, organism-based; method in brief: as §2
PC-3 [12] = experiment: as §3, with “24” for “6”, “dosing for 4 hrs followed by CA4P dosing at 30 mg/kg, ip” for “dosing”, “after 4 to” for “after”; type: functional, organism-based; method in brief: as §2

SMILES | GI50 (DU-145) | GI50 (SK-OV-3) | GI50 (NCI-H460) | IC50 (Tubulin) | inhibition (Tubulin (Homo sapiens) [1]) | further results
COc1cc(C2=CCCCc3c2ccc(OC)c3OCCO)cc(OC)c1OC | 3.76 µM | 3.22 µM | 0.855 µM | > 20 µM |  | 
COc1ccc2c(c1C#N)CCC=C2c1cc(OC)c(OC)c(OC)c1 | 0.0252 µM | 0.0384 µM | 0.0605 µM | 0.37 µM | 73% | 
CC(=O)O[C@H]1C(=O)[C@@]2(C)[C@H]([C@H](OC(=O)c3ccccc3)[C@]3(O)C[C@H](OC(=O)[C@H](O)[C@@H](NC(=O)c4ccccc4)c4ccccc4)C(C)=C1C3(C)C)[C@]1(OC(C)=O)CO[C@@H]1C[C@@H]2O [PACLITAXEL] | 0.00147 µM | 0.00134 µM | 0.00176 µM |  |  | inhibition (Tubulin (Homo sapiens) [2]): inactive
COc1ccc2c(c1C)CCCC(Br)=C2c1cc(OC)c(OC)c(OC)c1 | 0.423 µM | 0.312 µM | 0.449 µM | 4.9 µM |  | inhibition (Tubulin (Homo sapiens) [3]): 35%
COc1cccc2c1C(=O)c1c(O)c3c(c(O)c1C2=O)C[C@@](O)(C(=O)CO)C[C@@H]3O[C@H]1C[C@H](N)[C@H](O)[C@H](C)O1 [DOXORUBICIN] | 0.134 µM | 0.0789 µM | 0.123 µM |  |  | 
COc1cc(C2=CC=CCc3c2ccc(OC)c3OP(=O)([O-])[O-])cc(OC)c1OC.[Na+].[Na+] |  |  | 0.0291 µM | 16 µM | 45% | Activity (PC-3 [4]): 95%; Activity [5]: Non-Toxic; Activity (PC-3 [6]): inactive; Activity (PC-3 [7]): inactive; Activity (PC-3 [8]): inactive; Activity (PC-3 [9]): Active; Activity [10]: Non-Toxic; Activity (PC-3 [11]): inactive; Activity (PC-3 [12]): Active
COc1ccc2c(c1O)CCCC(O)C2(O)c1cc(OC)c(OC)c(OC)c1 (centres undefined) | 4.04 µM | 3.03 µM | 3.86 µM | > 20 µM | 0% | 
COc1cc(C2CCc3c(ccc(OC)c3OC)C(=O)C2)cc(OC)c1OC (centres undefined) | 4.45 µM | 5.77 µM | 2 µM | > 20 µM | 0% | 
COc1ccc2c(c1O)CCC(NC(C)=O)C=C2c1cc(OC)c(OC)c(OC)c1 (centres undefined) | 1.2 µM |  | 0.334 µM |  | 0.4% | 
COc1ccc(/C=C\c2cc(OC)c(OC)c(OC)c2)cc1OP(=O)(O)O [FOSBRETABULIN DISODIUM] | 0.00323 µM | 0.00119 µM | 0.00194 µM |  |  | 
COc1cc(C2(O)C=CCCc3c2ccc(OC)c3OC)cc(OC)c1OC (centres undefined) | 26 µM | 27.2 µM | 70.5 µM | > 20 µM | 0% | 
